# Data from ChEMBL document CHEMBL4513216, “Probing the Open Global Health Chemical Diversity Library for Multistage-Active Starting Points for Next-Generation Antimalarials” (ACS Infect Dis, 2020).
# Assay: Toxicity liver stage against HepG2, at 10uM
# Assay type: cell-based
# Design: test concentration 10 uM, cell line HepG2-A16-CD81EGFP
# Conditions: human, HepG2-A16-CD81EGFP cells; read-out: INHIBITION
# How it was run: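 Uninfected HepG2-A16-CD81EGFP cells, 3 × 10^3 per well, 1536-well, plated on prespotted compound at 10 μM final, parasite-free screening media added to match infected plates; puromycin 10 μM positive, DMSO 0.5% negative; run in parallel with 48 h PbLuc assay at 37 °C, 5% CO2; viability by CellTiter-Glo luminescence, normalized to controls.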
row,SMILES,cytotoxicity at 10 µM [%]
1,Cc1cc(CN2CCN(C(=O)NCc3ccc(C)s3)CC2)on1,-4.56
2,CN(C)c1cccc(C(=O)Nc2cnn(Cc3ccccn3)c2)c1,4.81
3,COc1cccc(-c2cc(C(=O)N3N=C(C)CC3(O)C(F)(F)F)[nH]n2)c1 (stereo unspecified),5.97
4,Cc1cccc(NC(=O)N2CCC(CO)(Nc3ccccc3)CC2)c1,0.045
5,O=C(CN1C=Nc2ccccc2S1(=O)=O)NC1CCCCC1,4.75
6,O=C(CC1=CCCCC1)NCc1ccnc(OC2CCOCC2)c1,-0.103
7,CC(C)CN1CCCC1c1ccc(C(=O)Nc2cn(C)nn2)s1 (stereo unspecified),-4.69
8,Cc1nc(C(C)NC(=O)c2cn(Cc3ccc(Cl)cc3)nn2)n[nH]1 (stereo unspecified),10.2
9,CCN1CC(COC(=O)c2ccc(Br)cc2F)CC1=O (stereo unspecified),-2.45
10,Cc1cncc(C2CCCN2CCO)n1 (stereo unspecified),-3.14
11,Oc1cccc(CNCCC2CCCO2)c1 (stereo unspecified),4.08
12,CCC(CO)N(Cc1ccsc1)Cc1ccc(-c2ccn[nH]2)s1 (stereo unspecified),-1.37
13,COCCN1CCCC2(CCN(c3ccsc3)C2=O)C1 (stereo unspecified),-79.6
14,COCC(c1ccccn1)N(C)C(=O)c1cc(-c2ccc(O)cc2)n[nH]1 (stereo unspecified),-4.07
15,CCNc1nc2cn(-c3ccc(OC(F)(F)F)cc3)c(=O)c-2c[nH]1,11.8
16,CC(C)Oc1cccc(CC(=O)N(CC(N)=O)C2CCCC2)c1,-2.09
17,CC(=O)NCCC(=O)NCc1ccc(Br)cc1Cl,0.871
18,COC[C@]12COC[C@H]1CN(S(=O)(=O)c1cccnc1)C2,-0.975
19,COCCn1cnnc1CCNc1cc(C)nc2ccnn12,-1.42
20,Cc1n[nH]c(SCC(=O)NC(c2ccncc2)C(C)C)n1 (stereo unspecified),16.4
21,Cc1ccc(CC(=O)N2CCN(CC(C)O)CC2)cn1 (stereo unspecified),-2.37
22,Cn1cc(CN2C[C@@H](N3CCCC3=O)[C@H]3OCCC[C@H]32)cn1,8.92
23,O=C(COc1ccc2c(c1)CCC2)NS(=O)(=O)c1cccnc1,-4.63

row,SMILES,cytotoxicity at 10 µM [%]
1,CCN(CC)CC(=O)NCc1cccnc1-n1cnc2ccccc21,1.77
2,CS(=O)(=O)NC1CCN(C(=O)NCC2CCCO2)CC1 (stereo unspecified),-1.9
3,CCCOc1ccc(C(=O)Oc2cc(=O)n3cccc(C)c3n2)cc1,5.17
4,CCOc1c(F)cccc1C(=O)N(CC)C(C)c1cccnc1 (stereo unspecified),11.8
5,Cc1nn(CC(=O)NCc2cc3n(n2)CCCN(CC(C)C)C3)cc1Cl,1.95
6,Cc1ccc(C(=O)NCCC2CN(C3CCCC3)CCO2)c(C)c1 (stereo unspecified),-3.76
7,CC(=O)N1CCn2c(COCc3csc(C)n3)cnc2C1C (stereo unspecified),-12.5
8,COCCO[C@H]1CCN(c2ccc(C)nn2)[C@H]1Cc1cccnc1,1.53
9,Cc1nn(C)cc1C(=O)N1CCCC(c2nccn2Cc2cscn2)C1 (stereo unspecified),-4.32
10,CCN1CCn2cc(CNC(=O)c3cnn(C)c3)nc2C1,8.88
11,Cc1ncc2c(n1)CN(Cc1nnc(-c3ccccc3)o1)CC2,-9.77
12,CCN1C(=O)CC[C@@H]2[C@H]1CCN2S(=O)(=O)c1cccs1,0.169
13,O=C(CN1CCN(CC(O)C2CC2)CC1)NCc1ccccc1Cl (stereo unspecified),5.23
14,Cc1ccc(NC(=O)NCCc2cnn(C)c2)c(N(C)C)n1,13.4
15,O=S(=O)(Nc1cnc(N2CCCC2)nc1)c1ccc(F)cc1F,-14.4
16,Cn1cnc2c1CCN(CCOc1ccc3c(c1)CCC(=O)N3)C2,-4.48
17,COc1ccc(C)cc1CN(Cc1ncc(C)o1)C1CCN(C)C1 (stereo unspecified),-0.76
18,CS(=O)(=O)N1CC2(CCN(CC3CC3)C2)Cc2ccccc21 (stereo unspecified),-1.93
19,Cc1ccc(F)cc1S(=O)(=O)NCc1[nH]ncc1Br,10.3
20,CNC(=O)C1CCCCN1C(=O)c1n[nH]c(=O)c2ccccc12 (stereo unspecified),0.0666
21,COc1ccc(-c2cc(C(=O)N3N=C(C)CC3(O)C(F)(F)F)[nH]n2)cc1 (stereo unspecified),1.36
22,Cn1cc(NC(=O)N2CCC(c3ccccc3)CC2)ccc1=O,-9.42
23,O=C(Nc1cccc(CNCc2ccsc2)c1)C1CC1,-10.7

row,SMILES,cytotoxicity at 10 µM [%]
1,CC(CNC(=O)c1cnc[nH]1)Oc1ccccc1Br (stereo unspecified),2.74
2,O=C(N1CCOCC1)N1C[C@H]2CN(Cc3nccs3)C[C@H]2C1,-80.8
3,O=S(=O)(NC1CCC2(CC1)OCCO2)c1cccc(Br)c1,-5.65
4,CCOC1CCCN(C(=O)c2[nH]nc(C)c2Br)C1 (stereo unspecified),0.966
5,COCC1CN(C(=O)CS(C)(=O)=O)Cc2ncn(CC3CC3)c21 (stereo unspecified),5.29
6,Cc1cc(C)n(CCC(=O)N2CCCC(c3cc(C(N)=O)[nH]n3)C2)n1 (stereo unspecified),-29.3
7,COc1cc(NC2CCCNC2)cc(OC)c1 (stereo unspecified),-9.57
8,CCN(CC)C(=O)CCCNC(=O)Cc1nc(-c2ccco2)oc1C,1.57
9,OC1(Cn2ccc3ncccc32)CCN(Cc2cccs2)CC1,-9.65
10,Cn1cc(C2CC(=O)NC23CCN(Cc2ccncc2)CC3)cn1 (stereo unspecified),13.2
11,Cc1ccc(C(=O)NCc2cccnc2N(C)C)s1,-2.12
12,CCc1nc(CC)n(CC(=O)NCc2cccc(C)c2)n1,-2.25
13,COCCn1cc(C(=O)NC2CCS(=O)(=O)C2)c2ccccc2c1=O (stereo unspecified),-4.17
14,O=C(N[C@@H]1CCC[C@@H](N2CCOCC2)[C@@H]1O)c1ncccn1,-25.9
15,Cc1nc(-c2ccco2)ccc1C(=O)NCCN1CCN(C)CC1,3.88
16,Cc1ccc(C(=O)NCc2ccccc2S(=O)(=O)N(C)CCO)cc1F,-3.04
17,CC(C)OCc1ncn2c1CN(Cc1cnn(C)c1)CCC2,6.13
18,CCCC(=O)N1CC[C@@H]2[C@H](CC1)N(Cc1cccnc1)CCS2(=O)=O,-8.63
19,c1cnc(NC2COC3(CCN(Cc4ccoc4)CC3)C2)nc1 (stereo unspecified),2.11
20,Cc1nn(C)c(N(C)C)c1CNCc1cccnc1,6
21,COc1nc2c(cc1C(=O)N1CC[C@H](CO)[C@@H](O)C1)CCC2,-42.4
22,CNc1cc(C(=O)N2CCCCC2CCn2ccnc2C)ccn1 (stereo unspecified),1.85
23,COc1ccccc1C(=O)N(C)Cc1nnc2ccccn12,-2.45

row,SMILES,cytotoxicity at 10 µM [%]
1,CNC(=O)[C@H]1C[C@@H]2CN(Cc3csc(C)n3)C[C@@H]2N1S(C)(=O)=O,-3.78
2,Cc1cc(N(C)C)cc(C2CCN(S(=O)(=O)c3cccs3)C2)n1 (stereo unspecified),7.17
3,Cc1cc(C)n(CCCN(C)c2cc(C3CC3)ncn2)n1,-0.609
4,CC(=O)NC1CCN(c2cc(-c3ccccc3)nc3c(C)c(C)nn23)C1 (stereo unspecified),-3.98
5,Cn1ncc(N2CCN(Cc3ccc(S(C)(=O)=O)cc3)CC2)cc1=O,-1.44
6,c1cnc(NCc2cncc3c2CCN(Cc2cccnc2)C3)nc1,-68.5
7,CCc1nc(C2CCCN(C(=O)CC3CCOCC3)C2)no1 (stereo unspecified),-15.3
8,Fc1cccc(C2CCCN2Cc2nnnn2C2CC2)c1 (stereo unspecified),2.8
9,O=C(CO)N1CCC(CCc2ccnc(Nc3cnccn3)c2)CC1,-0.459
10,Cc1cnc(C(=O)N2CCC3(CC2)CC(c2ccccc2)C(=O)N3)cn1 (stereo unspecified),4.9
11,CN(C)C(=O)N1CCC2(C1)CN(c1cccnc1)C(=O)CN2C (stereo unspecified),6.96
12,Cc1noc(CN2CCN(Cc3cccs3)CC2)n1,-6.23
13,CCc1noc(C2CCCCN2C(=O)c2cc(C)oc2C)n1 (stereo unspecified),8.57
14,O=C(CCN1C[C@H]2CC[C@@H]1C2)N1CCN(c2cccc(Cl)c2)C(=O)C1,1.4
15,Cc1ccc(S(=O)(=O)Nc2c(C)nn(C)c2C)cc1C,12.9
16,CCCN1CCN(C(=O)CCn2cccc2)CC1,6.14
17,Cc1ncsc1C(=O)N1CC[C@@]2(O)CCN(C(=O)N3CCCC3)C[C@H]2C1,-14.2
18,CN1CCn2nc(-c3nc4ccccc4n3C)cc2C1,-6.99
19,COCC(=O)N1CCC2(CCC2NS(=O)(=O)c2ccccc2)CC1 (stereo unspecified),0.073
20,CSc1nc(C2CC2)nc(C)c1C(=O)NCc1ccco1,5.25
21,CCCc1nnc(N2CCC(C3CCN(C)CC3)CC2)o1,-11.7
22,O=C(O)CNC(=O)Cc1csc(-c2cccc(Cl)c2)n1,4.32
23,CC(C)(NS(C)(=O)=O)c1nc(-c2ccc(F)c(F)c2)no1,-1.49

row,SMILES,cytotoxicity at 10 µM [%]
1,O=C(CCNc1ncccn1)N1CCN(c2nccs2)CC1,-11.6
2,Cc1nn(C)c(N(C)C)c1CNCc1cccc(Cn2ccnc2)c1,-12
3,CCn1nc2c(cc1=O)CN(CCOc1cccc(C#N)c1)CC2,4.67
4,O=C(CCn1ccnc1)N1CC[C@H](Oc2cccc(F)c2)[C@@H](O)CC1,-1.83
5,COCCn1ccc(=O)c(OCC(=O)Nc2cccc(OC)c2)c1C,-2.74
6,CCc1cc(N(C)CCC(O)c2ccccc2)n2nccc2n1 (stereo unspecified),-1.14
7,Cc1oc(C(=O)O)cc1S(=O)(=O)Nc1ccccc1F,-2.8
8,CC(C)Oc1ncc(C(=O)N2CCC(NC(=O)C3CC3)CC2)cc1Cl,-20.8
9,O=C(c1ccc(Cl)cc1)N1CCC(N2CCCNC2=O)CC1,8.55
10,CN1CCC(N2CCOC[C@H]2c2nc(-c3ccncc3)c[nH]2)CC1,-5.15
11,COc1c(CNC2CCN(C(=O)C3CC3)CC2)c(C(C)C)nn1C,-4.72
12,CC[C@H](C)Nc1nccc(-c2cnc3sccn3c2=O)n1,-8.72
13,CNc1ncc(CN(C)c2nc(C)c3ccc(S(C)(=O)=O)cc3n2)cn1,-3.66
14,CC1COCCN1C(=O)NCCn1ccnc1 (stereo unspecified),-50.4
15,Cc1nn(C)cc1-c1nn2c(C(F)(F)F)nnc2s1,2.48
16,CC(=O)N(Cc1c(F)cccc1F)C1CCCC1,-3.63
17,Cc1cc(C(=O)N2CCCC(c3cc(C(F)(F)F)[nH]n3)C2)on1 (stereo unspecified),10.5
18,CCn1cncc1CN1CCc2nc3sccc3c(=O)n2CC1,-2.55
19,Cn1cc(C(=O)N2C[C@H]3CC(Oc4ccccc4)C[C@H]3C2)cn1 (stereo partly specified),3.6
